High-throughput results from PubChem.
This excerpt belongs to a sample that is enriched for hits.
N-glyco inh: increase of ERlucT glycosylation luciferase signal, primary screen, N-linked glycosylation inhibitor project, D54 ERlucT cells, luminescence, set 2; D54 ERlucT glycosylation luciferase reporter, 24 h; percent of 100 nM tunicamycin response; reporter increase, % at 12.5 µM; 360,000 compounds, 0.23% hits;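 active = mean luciferase reporter signal, scaled so untreated is 0 and the glycosylation-blocking control 100, at or above a set limit in every replicate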;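 note: luciferase carries N-glycosylation sites so blocking glycosylation raises the light; 0% = median of neutral control wells and 100% = median of 100 nM tunicamycin wells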
T cell HTS: modulators of CD8 T cell-vesicle binding, primary screen, mouse 2C CD8+ T cells, flow cytometry; 2C CD8+ T cell-vesicle binding; hits give low values; response (vesicle binding), % at 7 µM; 330,000 compounds, 0.068% hits;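 active = response, share of CD8 T cells binding vesicles, and their 90th percentile fluorescence all below set limits, cut at about 80% in these data, passing the limit was not always enough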;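 note: values below 100% mean blocked vesicle binding to the CD8+ T cells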
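Incubation: binding step 1.5 h, 37 °C, antibody labelling 20 min, ice; system: murine 2C transgenic CD8+ T lymphocytes; technique: cytometric PE anti-B7-1 and Alexa647 anti-CD8 signals after 1% paraformaldehyde fixation; also added: QL9-charged Drosophila Ld/ICAM-1/B7-1 vesicles; control set: naked versus QL9-loaded vesicles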
ALR H2O2 inh: inhibitors of human ALR sulfhydryl oxidase, primary screen, biochemical, H2O2 detection, HRP-luminol luminescence, single point. purified ALR, DTT oxidation. AID 485317, 2010. inhibition, % (no concentration beside the values). 290,000 compounds, 3.8% hits;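 active = mean replicate inhibition above about 79%, with every replicate also reaching it, limit read from the data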
Target sequence (P55789 whole entry, looked up): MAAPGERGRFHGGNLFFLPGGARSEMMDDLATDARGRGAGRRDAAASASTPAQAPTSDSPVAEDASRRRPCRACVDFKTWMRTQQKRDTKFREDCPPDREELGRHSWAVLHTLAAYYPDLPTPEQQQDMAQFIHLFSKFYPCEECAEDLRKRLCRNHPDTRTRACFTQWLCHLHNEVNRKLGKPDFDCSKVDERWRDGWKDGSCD
Active calls of the source: *.

Screening O=C(c1ccco1)N1CCN=C1SCc1ccccc1F returned N-glyco inh -3, T cell HTS 289 and ALR H2O2 inh 95*.
Cc1c(Cl)ccc2c(C(=O)NC(C)c3ccncc3)cc(-c3ccncc3)nc12 (stereo not drawn) was read as T cell HTS 410 and ALR H2O2 inh 1.
COc1ccc(-n2c(SCC(=O)c3ccc[nH]3)nnc2-c2ccccc2)cc1 was read as N-glyco inh -2, T cell HTS 434 and ALR H2O2 inh 0.
For O=c1cc(-c2ccc(O)cc2)oc2c(O)c(O)c(O)c(O)c12 the results were N-glyco inh 0, T cell HTS 164 and ALR H2O2 inh 86*.
Screening CCN(C[C@H]1N[C@@](Cc2ccccc2)(C(=O)OC)[C@H]2C(=O)N(C)C(=O)[C@@H]12)C(=O)C1CCCCC1 returned N-glyco inh 0 and T cell HTS 391.
COc1ccc(S(=O)(=O)Nc2noc3ccccc23)cc1OC was read as N-glyco inh 1, T cell HTS 188 and ALR H2O2 inh 13.
Screening CCC1(C)Cc2ccccc2C(=S)N1 (stereo not drawn) returned N-glyco inh 0, T cell HTS 188 and ALR H2O2 inh 7.
NC(=O)CC(NC(=O)c1ccc(Br)cc1)c1ccc(N2CCCCCC2)c([N+](=O)[O-])c1 (stereo not drawn) was read as N-glyco inh 33*, T cell HTS 371 and ALR H2O2 inh -1.
CC(=O)c1ccc(S(=O)(=O)Nc2ccc3c(c2)OCO3)cc1 was read as N-glyco inh -2, T cell HTS 202 and ALR H2O2 inh 7.
Screening Cc1ccccc1C(NC(=O)C1CCN(Cc2ccc(Oc3ccccc3)cc2)CC1)c1ccsc1 (stereo not drawn) returned N-glyco inh -1.
`COc1ccc2nc(C3CCCCC3)nc(C3CCCCC3)c2c1` gave N-glyco inh -4, T cell HTS 992 and ALR H2O2 inh -2.
For COc1cccc(NC(=O)COc2ncnc3sc(C)c(C)c23)c1 the results were N-glyco inh 0, T cell HTS 482 and ALR H2O2 inh -7.
Screening Nc1nnc(SCC(=O)OCC(=O)Nc2ccc(Br)cc2)s1 returned N-glyco inh 2, T cell HTS 580 and ALR H2O2 inh 99*.
Screening Cc1nc(-c2cccc(S(=O)(=O)N3CC(C)OC(C)C3)c2)cs1 (stereo not drawn) returned N-glyco inh -2, T cell HTS 158 and ALR H2O2 inh 98*.
Screening CCN(CCNC(=O)c1cc(C)nn1-c1ccccc1)c1ccccc1 returned N-glyco inh 1, T cell HTS 613 and ALR H2O2 inh 99*.
For Cc1cccnc1NC(=O)c1ccc(C(=O)c2ccccc2)cc1 the results were N-glyco inh -3, T cell HTS 253 and ALR H2O2 inh 0.
For COc1ccc(CNc2cc(C)ccc2C)c(OC)c1OC the results were N-glyco inh -4, T cell HTS 460 and ALR H2O2 inh 98*.
`Cc1ccc(NC(=O)CSc2nnc(-c3cccs3)n2Cc2ccco2)cc1` gave N-glyco inh 0, T cell HTS 283 and ALR H2O2 inh -1.
Cc1ccc(S(=O)(=O)N[C@@H](Cc2ccccc2)C(=O)CCl)cc1 was read as N-glyco inh -9, T cell HTS 454 and ALR H2O2 inh 98*.
Screening CC(=O)c1ccc(NC(=O)C(C)Sc2nnc(-c3ccncc3)n2C2CC2)cc1 (stereo not drawn) returned N-glyco inh 3, T cell HTS 145 and ALR H2O2 inh -3.
O=c1c2ccccc2cnn1Cc1n[nH]c(=S)n1-c1ccccc1Cl was read as N-glyco inh 1, T cell HTS 147 and ALR H2O2 inh 84*.
Cc1ccc(N2C(=O)CC(NNC(=O)c3cccc(S(=O)(=O)N4CCCC4)c3)C2=O)cc1 (stereo not drawn) was read as N-glyco inh 1, T cell HTS 467 and ALR H2O2 inh 95*.
COc1cc(OC)c2c(c1)OC(c1ccc(OC)c(OC)c1)C(O)C2=O (stereo not drawn) was read as N-glyco inh -7 and T cell HTS 37.
`COCCNC(=O)C(c1ccc(F)cc1)N(Cc1cccs1)C(=O)CCC(=O)Nc1ccccn1` (stereo not drawn) gave N-glyco inh 0, T cell HTS 235 and ALR H2O2 inh 2.
`Cc1nn(-c2ccc(Cl)cc2)c2[nH]c(CCl)cc(=O)c12` gave N-glyco inh -1, T cell HTS 182 and ALR H2O2 inh 4.
For O=C(CN1C(=O)C2C3C=CC(C3)C2C1=O)Nc1nncs1 (stereo not drawn) the results were N-glyco inh 2, T cell HTS 135 and ALR H2O2 inh 4.
COc1ccc(S(=O)(=O)n2nc(OC(=O)c3ccco3)cc2N)cc1 was read as N-glyco inh 1, T cell HTS 315 and ALR H2O2 inh 97*.
Screening COc1cccc(C2CCCCN(C)C2=O)c1 (stereo not drawn) returned N-glyco inh 1 and T cell HTS 265.
For CCOC(=O)CSc1nc(C)cc(=O)[nH]1 the results were N-glyco inh 1, T cell HTS 231 and ALR H2O2 inh -40.
COc1ccc(C2=Nn3c(nnc3-c3ccccc3)SC2)cc1OC was read as N-glyco inh 1, T cell HTS 126 and ALR H2O2 inh -4.
COc1cccc(CCc2nnc(N)s2)c1 was read as N-glyco inh 0, T cell HTS 464 and ALR H2O2 inh -4.
Screening CCCN(CCC)CCNC(=O)C1CCN(Cc2nc(-c3ccc(Cl)cc3)oc2C)CC1 returned N-glyco inh -2, T cell HTS 614 and ALR H2O2 inh -6.
Screening O=C(NC(=S)NCc1ccncc1)c1ccccc1 returned N-glyco inh 2, T cell HTS 223 and ALR H2O2 inh 94*.
`Cc1ccccc1NC(=O)Nc1nc(C(N)C2CCCCC2)cs1` (stereo not drawn) gave N-glyco inh -6.
Cc1ccc2[nH]c3c(c2c1)CN(C(C)C)CC3 was read as N-glyco inh 6, T cell HTS 301 and ALR H2O2 inh -11.
For CC1CN(S(=O)(=O)c2ccc(CN3C(=O)c4cccnc4C3=O)s2)c2ccccc2O1 (stereo not drawn) the results were N-glyco inh 0, T cell HTS 886 and ALR H2O2 inh -3.
`O=C(CSc1ccc(-c2ccncc2)nn1)N1CCN(c2ccccc2)CC1` gave N-glyco inh 1, T cell HTS 206 and ALR H2O2 inh 3.
C=CCn1c(SCC(=O)c2ccc(O)c(O)c2)nnc1-c1ccc(C)cc1 was read as N-glyco inh -3, T cell HTS 393 and ALR H2O2 inh 65.
Screening Nc1c(Cl)ncnc1NCCc1ccc(O)cc1 returned N-glyco inh 0, T cell HTS 260 and ALR H2O2 inh 90*.
For O=C(NCSc1ccnc(SCNC(=O)c2ccccc2)n1)c1ccccc1 the results were N-glyco inh -1, T cell HTS 479 and ALR H2O2 inh 20.
`CCN1CCN(C(=O)CSCc2nc(-c3ccc(OC)c(OC)c3)oc2C)CC1` gave N-glyco inh 2, T cell HTS 153 and ALR H2O2 inh 99*.
Screening CCc1ccc(-c2nc(CSCC(=O)NC3CC3)c(C)o2)cc1 returned N-glyco inh 1, T cell HTS 400 and ALR H2O2 inh 70.
